Beta apoptosis: beta cell apoptosis inhibition; INS-1E cytokine-induced death, ATP luminescence, 48 h; percent of positive-control rescue, neutral wells zero; protection from apoptosis, % (concentration not given with the values); 0.8% of 300,000 active;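 active = Every replicate reaches about 75%, or at least half do and their mean reaches it too, limit read from the data; inconclusive = At least half of replicates reach the limit but their mean does not; inactive = Under half of replicates reach the limit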;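 note: higher means more ATP so stronger rescue from cytokine killing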
T cruzi repl: blocks replication of Trypanosoma cruzi | 1.4% of 300,000 active | inhibition, % (no concentration beside the values) | T. cruzi beta-gal in NIH3T3, luminescence, 90 h;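 active = mean inhibition across valid replicates above about 55%, limit read from the data; inconclusive = mean below that limit but half or more replicates reach it; inactive = mean below it, under half of replicates reach it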;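 note: signal also drops with host cell toxicity which is not excluded here; higher percent means less beta-gal luminescence so fewer parasites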
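Test system: β-gal T. cruzi (Tulahuen C4) inside NIH/3T3 cells / Quantity: 5,000 cells/well / Measured by: luminescence from GalScreen with 0.05% NP40, read after 60 min / Medium: DMEM plus 2% FBS / Measure: parasite load inhibition, % / Reagent: Tulahuen C4 trypomastigotes, 5000/well / Schedule: co-culture of at least 90 h after 3 h attachment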
H9c2 TAG inh: inhibitors of triacylglycerol accumulation. H9c2 cells, Nile Red lipid (TAG) fluorescence; cells loaded with 200 µM oleic acid. 0.66% of 230,000 active. inhibition, % at 12.5 µM. AID 651582;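 active = pattern-corrected inhibition of lipid staining of at least 50% with the nuclear-stain viability signal not falling by more than 50%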
CSC inhib: blocks cancer stem cells. cancer stem cell-like cells viability, luminescence. inhibition, % at 7.5 µM. 1.1% of 300,000 active. AID 2717; in the data active = inhibition above about 75%; inconclusive = no clear call, values can overlap the other calls; tested in HMLE shEcad cells
Bfl-1 A1 inh: inhibitors of the anti-apoptotic protein A1, read as caspase activation. MEF A1-2A-BIM cells, Caspase-Glo 3/7 luminescence, 3 h; percent of clofoctol response, vehicle zero. 0.066% of 330,000 active. caspase activation, % (concentration not given with the values);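 active = over half of replicate activation scores above 10%, or exactly half above 10 with the replicate mean above 10; inconclusive = replicate mean below 10 yet half the replicates above 10; inactive = over half of replicates below 10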
Calb FLC: affects C. albicans growth with fluconazole | C. albicans CaCi-2 (fluconazole-resistant clinical isolate) + fluconazole, Alamar Blue growth, 48 h | growth inhibition, % (no concentration beside the values) | 0.57% of 300,000 active | AID 1979;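 active = growth inhibition above about 58% in most replicates, limit read from the data, passing the limit was not always enough; inconclusive = exactly half the replicates above a set limit; inactive = most replicates below a set limit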;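 note: all wells also contain fluconazole at 8 µg/ml as a sub-toxic cotreatment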
Of the large screens only hits and unclear results are named; the others gave an inactive call. An excerpt weighted towards active compounds, which were near 3.1% of everything screened.

Cc1csc(NC(=O)CSc2nnc(-c3ccncc3)o2)n1	none
CC(=O)c1ccc(NC(=O)c2ccc([N+](=O)[O-])o2)cc1	CSC inhib 80
COc1ccc(/C=N\NC(=O)c2cc(O)c(O)c(O)c2)cc1CN1CCN(c2ccc(F)cc2)CC1	Calb FLC 98.6 (no result: H9c2 TAG inh)
COc1ccc(/C=C/c2c(-c3ccc(OC)cc3)oc3ccccc23)cc1	none
COc1ccc2[nH]c(=O)c(CN(Cc3ccco3)C(c3nnnn3Cc3ccccc3)C(C)C)cc2c1 (stereo unspecified)	T cruzi repl 76 (no result: H9c2 TAG inh)
CN(Cc1ccccc1Cl)C(=O)CNC(=O)C12CC3CC(CC(C3)C1)C2	none (no result: T cruzi repl, Calb FLC)
Cc1ccc(S(=O)(=O)N2CCN(C(=O)COC(=O)Cc3cccc(C(F)(F)F)c3)CC2)c(C)c1	none (no result: CSC inhib)
CCOC(=O)c1ccc(Nc2cc(C)nc(-c3ccccc3)n2)cc1	CSC inhib 97.1 (no result: H9c2 TAG inh)
Cc1cccc2nc(-c3ccco3)c(Nc3ccccc3)n12	none
COc1ccc([C@@H]2CC=C(C(=O)O)[C@H](c3ccc(Cl)cc3)N2S(=O)(=O)c2ccccc2C)cc1	none (no result: T cruzi repl, Calb FLC)
COC(=O)c1c(NC(=O)CN2C(=O)NC3(CCCCC3C)C2=O)sc2c1CCC2 (stereo unspecified)	none (no result: T cruzi repl, Calb FLC)
Cc1cc(=O)[nH]c(N/N=C/c2ccc(-c3ccc(F)cc3)o2)n1	CSC inhib 75 (no result: H9c2 TAG inh)
Cc1ccc(NC(=O)COC(=O)c2nn(-c3ccc(Cl)cc3)cc2O)cc1	none (no result: T cruzi repl, Calb FLC)
CCN(CC)C1=CC(=[N+]2CCCC2)CC(C)(C)C1	T cruzi repl 64 (no result: H9c2 TAG inh)
CC(C)(C)OC(=O)N[C@H](C(=O)OC(C)(C)C)c1ccc2c(c1)OCO2	none (no result: T cruzi repl, Calb FLC)
C=C(C)Cc1c(C)c(C#N)c2nc3ccccc3n2c1NCCCN(C)C	T cruzi repl inconclusive
CC#CC(=O)N1CCC(C(=O)Nc2ccc(Oc3ccccc3)nc2)CC1	none
CCn1c(C)c(/C=N/Nc2nc3ccccc3s2)c2ccccc21	T cruzi repl 69 (no result: Beta apoptosis, H9c2 TAG inh, CSC inhib, Bfl-1 A1 inh)
C/C(=N\NC(=O)c1ccc(Cl)cc1)c1ccccn1	Beta apoptosis 105, T cruzi repl 61, CSC inhib 98 (no result: H9c2 TAG inh)
COc1cc2ccccc2cc1C(=O)N1CCCCC1	none
O=C(Nc1ccc2nc(-c3ccc(Br)o3)[nH]c2c1)c1cccs1	T cruzi repl 68.5
O=C(COc1ccccc1-c1ccccc1)N/N=C/c1ccncc1	none
CC(=O)Oc1ccc(-c2ccc(C(=O)Nc3cccc(S(=O)(=O)N4CCOCC4)c3)cc2)cc1	CSC inhib 93.4
Cc1ccc(C)c(N2CN(Cc3cccnc3)CNC2=S)c1	T cruzi repl 61.4 (no result: Beta apoptosis, H9c2 TAG inh, CSC inhib)
C=C1N(C)c2cc([N+](=O)[O-])c(N)cc2C1(C)C	T cruzi repl 68
Cc1ccc(C)c(N(CC(=O)Nc2ccc(-c3nc4ccc(C)cc4s3)cc2)S(C)(=O)=O)c1	T cruzi repl 65 (no result: H9c2 TAG inh)
C=CCCO[C@@H]1O[C@@H](C)[C@H](O)C[C@H]1O	none (no result: T cruzi repl, Calb FLC)
CC(=O)Nc1sc(N/N=C/c2ccccc2)nc1-c1ccc(C)cc1	none
CCOC(=O)/C(=N\Nc1cccc(C(F)(F)F)c1)N1CCOCC1	CSC inhib 83, Calb FLC 114
COC(CNC(=O)C1CC(=O)N(CCc2ccc(C)cc2)C1)OC (stereo unspecified)	none (no result: H9c2 TAG inh)
CSc1ccc(CN(C)CCc2ccccn2)cc1	T cruzi repl 59 (no result: Beta apoptosis)
Cc1nnc(SCC(=O)NNC(=O)c2ccccc2)n1N	none (no result: T cruzi repl, Calb FLC)
N#C/C(=C(/O)c1cc2ccccc2o1)c1nc2ccccc2s1	CSC inhib 107.7
Cc1ccc(SCc2ccc(C(=O)Nc3cccc([N+](=O)[O-])c3C)cc2)cc1	T cruzi repl 59.5 (no result: H9c2 TAG inh)
O=C(COC(=O)C1CC2CCCC(C1)C2=O)Nc1cccc(F)c1 (stereo unspecified)	none (no result: T cruzi repl, Calb FLC)
CCCCN=C(NNc1ccc(Br)cc1)C(=O)OCC	CSC inhib 136 (no result: H9c2 TAG inh)
O=C(COC(=O)c1ccc(O)cc1)c1ccc2c(c1)OCCO2	none (no result: Beta apoptosis, T cruzi repl, CSC inhib, Bfl-1 A1 inh, Calb FLC)

Compound activity: PubChem, several laboratories
